# Rows were chosen to be rich in hits. Some 3.3% of all compounds tested hit in one or more screens of this group.
# GAA850 FXN act = increases GAA850 frataxin promoter reporter activity | HEK293 lucGAA850 FXN promoter luciferase reporter, 24 h; percent of 10 µM SAHA response | activation, % at 6 µM | 360,000 compounds, 0.56% hits;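 active = activation above the average of all compounds screened plus 3 SD, cutoff fixed separately per campaign, cut at about 7.5% in these data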;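 note: 0% = DMSO wells and 100% = 10 µM SAHA wells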
# AHR act = activators of human aryl hydrocarbon receptor; activation, % at 5 µM; 320,000 compounds, 2.5% hits; AHR-responsive luciferase reporter cells, luminescence; P35869; AID 2796; in the data active = activation above about 47%;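 note: 0% = vehicle wells and 100% = reference agonist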
# ABCB6 inh MLPCN = inhibitors of human ABC transporter ABCB6; K562-ABCB6 porphyrin accumulation, flow cytometry, 1 h; stronger effect = lower value; 360,000 compounds, 0.19% hits; Q9NP58; AID 602162; fluorescence ratio to DMSO, % at 10 µM;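 active = fluorescence ratio to DMSO below 75%, the collection mean minus 3 SD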;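 note: signal is porphyrin accumulated inside mitochondria; 100% equals median channel fluorescence of DMSO control wells; lower ratio means ABCB6 inhibition with less porphyrin fluorescence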
# Target sequence (Q9NP58 whole entry, looked up): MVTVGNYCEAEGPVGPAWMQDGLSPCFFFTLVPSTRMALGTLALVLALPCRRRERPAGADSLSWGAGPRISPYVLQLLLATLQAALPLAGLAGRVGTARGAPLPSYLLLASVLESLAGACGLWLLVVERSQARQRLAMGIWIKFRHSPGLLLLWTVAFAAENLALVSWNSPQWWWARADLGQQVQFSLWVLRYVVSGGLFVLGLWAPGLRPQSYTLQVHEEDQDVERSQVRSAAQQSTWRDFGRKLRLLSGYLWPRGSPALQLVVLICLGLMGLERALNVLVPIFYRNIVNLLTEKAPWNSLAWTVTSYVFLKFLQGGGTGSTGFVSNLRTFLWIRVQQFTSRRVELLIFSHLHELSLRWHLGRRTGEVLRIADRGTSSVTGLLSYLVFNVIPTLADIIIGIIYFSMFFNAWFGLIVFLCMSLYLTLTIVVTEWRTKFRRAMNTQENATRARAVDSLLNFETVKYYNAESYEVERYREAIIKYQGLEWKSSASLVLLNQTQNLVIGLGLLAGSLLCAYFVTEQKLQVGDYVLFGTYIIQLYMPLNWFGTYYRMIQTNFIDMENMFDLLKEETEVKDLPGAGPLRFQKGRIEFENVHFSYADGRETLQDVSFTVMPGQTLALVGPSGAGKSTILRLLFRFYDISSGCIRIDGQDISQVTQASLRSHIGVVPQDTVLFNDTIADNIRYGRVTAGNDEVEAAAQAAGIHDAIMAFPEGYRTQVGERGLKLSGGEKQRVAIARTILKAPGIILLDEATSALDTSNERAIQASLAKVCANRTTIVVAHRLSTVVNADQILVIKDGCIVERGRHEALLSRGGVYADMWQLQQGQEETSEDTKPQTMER
# STAT3 act = increases IL-6 driven STAT3 reporter signal; activation (% of control), % at 5.6 µM; AID 871; 190,000 compounds, 0.91% hits; U3A cells, IL-6 STAT3-luciferase reporter, luminescence; 100% = signal with IL-6 EC80 alone;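 active = activation above the screen-wide mean of compound activation plus 3 SD, cut at about 130% in these data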;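 note: 0% = background luminescence of wells with medium and substrate only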
#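 Material: human STAT1-deficient U3A cells with stable STAT3-luciferase reporter / Probe or stimulus: IL-6 stimulus at 33 ng/mL final / Schedule: 1 h compound pre-exposure, 6 h IL-6 stimulation, 37 °C / Technique: luminescence / Read-out basis: percent of IL-6-only median luminescence / Control set: IL-6-only high control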
# AHR act cf = confirmation of human aryl hydrocarbon receptor activators; 2,300 compounds, 87% hits; activation, % at 9 µM; human cells, AHR-responsive luciferase reporter, luminescence; shares compounds with AHR act; in the data active = activation above about 49%;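 note: HepG2 hepatoma cells carrying a DRE-driven firefly luciferase reporter; 0% = vehicle wells and 100% = reference agonist wells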
# PXR act counter = counter-screen for AHR activators: human PXR activators | shares compounds with AHR act | cell-based PXR reporter, luciferase luminescence | activation, % at 11.6 µM | 2,300 compounds, 88% hits | AID 434939; in the data active = activation above about 11%;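 note: human hepatoma DPX-2 cells expressing full-length human PXR; 0% = DMSO and 100% = reference agonist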
# The depositor's hits bear a star; i = inactive; nt = no result shown.
SMILES,GAA850 FXN act,AHR act,ABCB6 inh MLPCN,STAT3 act,AHR act cf,PXR act counter
CC1(C(=O)NS(=O)(=O)c2cccc(F)c2)CCN1C(=O)CCc1ccc(Cl)cc1Cl (stereo not drawn),0,nt,97,nt,nt,nt
O=C(CC1Nc2cccc3cccc(c23)NC1=O)Nc1ccc(F)cc1 (stereo not drawn),0,98*,102,124,104*,92*
Cc1cccc(NC(=S)NNC(=O)c2ccccc2OC(F)F)c1,1,116*,101,97,121*,34*
COc1ccc(CC(=O)Nc2cccc(-c3nnc(-c4cccc(C)c4)o3)c2)cc1OC,-5,-5,103,68,nt,nt
COc1cccc(/C=N/n2c(=O)[nH]c3ccccc32)c1OC,3,118*,92,83,94*,18*
Cc1ccccc1OCC(=O)N/N=C1\CCOc2c(C)cccc21,0,1,104,95,nt,nt
CCOc1cccc2sc(N(CCN(C)C)C(=O)CCS(=O)(=O)c3ccccc3)nc12,2,2,94,nt,nt,nt
Cc1cccc(OCc2nnc3n2CCCCC3)c1,2,11,88,97,nt,nt
Cc1c(C(=O)Nc2nnc(C3CC3)s2)oc2ccccc12,6,111*,102,nt,136*,55*
COc1cccc(C(=O)Nc2ccc3c(c2)OCO3)c1OC,2,103*,102,nt,54*,70*
O=C(Nc1cc(Cl)ccc1-n1cncn1)c1cccs1,1,84*,97,nt,116*,20*
CC(C)c1ccc(S(=O)(=O)N2CCC(C(=O)NCc3ccco3)CC2)cc1,1,nt,101,nt,nt,nt
Cc1cccc(Nc2ncnc3ccc(Br)cc23)c1,-3,101*,99,81,72*,30*
O=C(Nc1cccc(Cl)c1)c1cccnn1,0,109*,105,nt,82*,nt
Cc1sc2ncnc(NCCCn3ccnc3)c2c1C,0,127*,97,103,102*,22*
NC(=O)c1ccc(Cn2c(C(=O)c3ccc(Cl)cc3)c3ccccc3[n+]2[O-])cc1,3,15,108,nt,nt,nt
Cc1cc(C)c(NC(=O)C2CC3CCC2C3)c(C)c1 (stereo not drawn),4,3,100,nt,nt,nt
Cc1cc(/C=C2/NC(=O)NC2=O)c(C)n1-c1ccc(C#N)cc1,3,45,101,87,nt,nt
CCN=C(Nc1ccc(Cl)cc1)c1cccnc1,2,104*,96,89,81*,35*
N#Cc1ccccc1NC(=O)c1ccccc1OCC(=O)NCc1ccco1,4,117*,98,107,109*,47*
NC1=NC(=O)/C(=C/c2ccc(-c3ccc(S(N)(=O)=O)cc3)o2)S1,-2,121*,95,nt,88*,16*
O=C(CSc1ncnc2nc[nH]c12)N1CCOCC1,1,3,108,98,nt,nt
CSc1ccc(CN2C(=O)C(C)Oc3c(C(C)=O)cccc32)cc1 (stereo not drawn),0,nt,97,nt,nt,nt
N#C/C(=C1/CCCCCN1)c1nc2ccccc2s1,0,87*,102,98,122*,56*
Nc1nc2ccccc2n1/N=C/c1ccc2c(c1)OCO2,4,15,90,nt,nt,nt
SMILES,GAA850 FXN act,AHR act,ABCB6 inh MLPCN,STAT3 act,AHR act cf,PXR act counter
CCNC(=S)Nc1cccc(NC(=O)c2ccccc2O)c1,1,86*,101,nt,124*,14*
Cc1cc2c(cc1S(=O)(=O)CCC(=O)NCCc1ccccc1)OCC(=O)N2,-3,4,103,nt,nt,nt
COc1ccc(CC(N)c2csc(NC(=O)c3cc(C(C)(C)C)oc3C)n2)cc1 (stereo not drawn),1,nt,101,nt,nt,nt
O=C(Nc1ccc(Cl)cc1F)c1ccc2c(c1)C(=O)N(Cc1ccncc1)C2=O,0,99*,100,nt,94*,11*
Fc1cccc(NC(=S)Nc2cccc3ccccc23)c1,1,82*,94,nt,62*,100*
CCCCNc1c(-c2ccc(OC)c(SC3CCCCC3)c2)nc2cnccn12,-2,94*,123,nt,58*,169*
COc1ccc(CCN2CC(C(=O)N3CCSCC3)CCC2=O)cc1 (stereo not drawn),-1,4,98,nt,nt,nt
CC1Cc2ccccc2N1CC(=O)Nc1cc(S(=O)(=O)N2CCOCC2)ccc1Cl (stereo not drawn),2,nt,95,nt,nt,nt
COc1cccc2[nH]c3c(N4CCCC(C)C4)ncnc3c12 (stereo not drawn),2,81*,94,102,97*,69*
COc1ccccc1/C=C/C=N/n1c(-c2cc(C)[nH]n2)n[nH]c1=S,3,32,97,91,nt,nt
Cc1csc(NC(=O)c2oc3ccccc3c2C)n1,2,83*,95,nt,136*,27*
COc1ccccc1-c1nc(-c2ccc(Br)o2)no1,1,91*,90,159*,131*,58*
COc1ccc(-c2cc3cc(OC)c(OC)cc3c(C)n2)cc1C,5,96*,104,nt,58*,29*
CC(=O)c1ccccc1NC(=O)c1ccc2c(c1)NC(=O)C(C)S2 (stereo not drawn),5,122*,95,nt,143*,152*
CC(C)OC(=O)CSc1nc(Cc2ccccc2)nc2ccccc12,5,0,92,106,nt,nt
Cc1c(NC(=O)c2ccc(Br)o2)c(=O)n(-c2ccccc2)n1C,1,1,97,97,nt,nt
S=C(NCc1cccnc1)Nc1ccc(Cl)cc1,4,0,101,92,nt,nt
Oc1ccccc1-c1cc(-c2ccccc2)n[nH]1,5,98*,100,nt,88*,13*
CC(=O)Nc1ccc(S(=O)(=O)Nc2nc3ccccc3nc2Nc2cccc(O)c2)cc1,-1,3,106,nt,nt,nt
COc1ccccc1C(=O)NNC(=O)CCCN1C(=O)/C(=C/c2cccs2)SC1=S,0,2,104,82,nt,nt
Fc1ccc(-c2ccnc(=S)[nH]2)cc1,7,19,99,90,nt,nt
O=c1c2[nH]c3cccc(Cl)c3c2ncn1Cc1ccncc1,-1,84*,97,91,74*,19*
N=c1n(N)c2ccccc2n1CC(=O)c1ccc(Br)cc1,3,83*,98,nt,86*,10
Cc1nc(NC(=O)c2ccco2)sc1C(=O)Nc1ccc(Br)cc1,-1,108*,99,121,145*,79*
COc1c(C)cc(C(=O)C2CCCN(S(=O)(=O)N(C)C)C2)cc1C (stereo not drawn),2,7,96,nt,nt,nt
Cc1oc(-c2ccc3ccccc3c2)nc1CN(C)C(C)c1ccncn1 (stereo not drawn),7,115*,88,117,98*,43*
NC(=O)c1c(NC(=O)c2cccnc2Cl)sc2c1CCCC2,0,103*,85,93,26,7
COc1ccc(C(=O)NNC(=S)Nc2ccccc2)cc1,6,2,101,115,nt,nt
O=C(COC(=O)c1ccccc1F)Nc1cccnc1Cl,1,-3,94,93,nt,nt

# Compound activity deposited in PubChem BioAssay by several laboratories.
